One may read the Kd as the concentration at which binding is half-saturated.

From ChEMBL document CHEMBL3817742, “Structural Basis for the Selective Binding of Inhibitors to 6-Hydroxymethyl-7,8-dihydropterin Pyrophosphokinase from Staphylococcus aureus and Escherichia coli” (J Med Chem, 2016) come the findings set out here.

Activity calls are given as the source filed them. No cut-off for these calls is given here.

For assay [1], the target named is T1, 2-amino-4-hydroxy-6-hydroxymethyldihydropteridine pyrophosphokinase (Escherichia coli (strain K12), UniProt P26281).
T1 sequence (P26281 whole entry): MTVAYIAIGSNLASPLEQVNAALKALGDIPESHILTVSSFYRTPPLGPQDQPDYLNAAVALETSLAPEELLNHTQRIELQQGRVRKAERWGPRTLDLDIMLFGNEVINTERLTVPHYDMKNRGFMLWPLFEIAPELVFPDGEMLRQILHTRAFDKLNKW
The assay is described as follows: Binding affinity to biotinylated Escherichia coli HPPK expressed in Escherichia coli BL21 (DE3) in presence of 1 mM ATP by SPR assay. In short, it runs like this: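 N-terminal His6/TEV-cleavable construct expressed in E. coli BL21(DE3), Ni-NTA purified, His-tag cleaved, then size exclusion. Minimally biotinylated via NHS-activated biotin and captured on streptavidin chip (~4900 RU). Analytes in 3-fold serial dilutions, duplicate or more; sensorgrams solvent-corrected, double-referenced.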
(SPR reads the build-up and loss of mass on a sensor chip optically.)

Assay [2] has as its target T2, 2-amino-4-hydroxy-6-hydroxymethyldihydropteridin e pyrophosphokinase (Staphylococcus aureus, UniProt X5EH84).
T2 sequence (X5EH84 whole entry): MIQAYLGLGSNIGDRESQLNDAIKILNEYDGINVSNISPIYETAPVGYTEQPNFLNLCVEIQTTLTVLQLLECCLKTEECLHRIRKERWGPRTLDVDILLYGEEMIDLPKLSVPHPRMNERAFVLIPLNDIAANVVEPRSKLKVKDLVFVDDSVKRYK
In words: Binding affinity to biotinylated Staphylococcus aureus HPPK in presence of 1 mM ATP by SPR assay. In short, it runs like this: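 Enzyme minimally biotinylated via maleimide-activated biotin, captured on streptavidin chip (~3800 RU). 3-fold serial dilutions, top concentration between 3 and 300 μM; 60 s contact at 30 μL·min−1, 60 s dissociation; duplicate or more; double-referenced, globally fitted where limited.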

In assay [3] the target is T3, 2-amino-4-hydroxy-6-hydroxymethyldihydropteridin e pyrophosphokinase (Staphylococcus aureus) (UniProt X5EH84).
T3 sequence (whole entry): T2 sequence (X5EH84 whole entry)
The assay is described as follows: Binding affinity to AMPCPP-loaded and 15N/13C-labeled Staphylococcus aureus HPPK assessed a induction of chemical shift changes in 15N HSQC spectra by HNCA triple resonance 3D NMR spectroscopy.

For assay [4], the target named is T3, 2-amino-4-hydroxy-6-hydroxymethyldihydropteridin e pyrophosphokinase (Staphylococcus aureus). The assay is described as follows: Binding affinity to AMPCPP-loaded and 15N/13C-labeled Staphylococcus aureus HPPK assessed a induction of 1H-15N chemical shift perturbations by 2D 15N-FAST-HSQC NMR spectrscopy.

`Nc1nc2[nH]c(SCc3cccc(C(=O)O)c3)nc2c(=O)[nH]1`: the Kd amounted to 26 µM in assay [1] and 2600 nM in assay [2].

As for `Cc1ccc(F)c(CSc2nc3c(=O)[nH]c(N)nc3[nH]2)c1`, the figures for the Kd in assay [1] and in assay [2] were 0.965 µM and 210 nM, respectively.

With `COc1ccc(CSc2nc3c(=O)[nH]c(N)nc3[nH]2)c(F)c1`, the Kd in assay [1] turned out to be 0.95 µM; in assay [2], 300 nM.

`Cc1cccc(CSc2nc3c(=O)[nH]c(N)nc3[nH]2)c1F`: the Kd in assay [1] worked out at 10.7 µM; in assay [2], 2800 nM.

Take `Nc1nc2[nH]c(SCC(=O)c3ccc(Br)cc3)nc2c(=O)[nH]1`: the equilibrium dissociation constant (Kd) in assay [1] was 0.7 µM; in assay [2], 570 nM.

For the compound `Nc1nc2[nH]c(SCc3ccc(Br)cc3)nc2c(=O)[nH]1`, the results for the Kd in assay [1] and in assay [2] were 2.13 µM and 950 nM, respectively.

On to `Cc1cc(CSc2nc3c(=O)[nH]c(N)nc3[nH]2)ccc1F`, for which the dissociation constant (Kd) in assay [1] came out at 10.1 µM; in assay [2], 3600 nM.

As to `CCN(C)C(=O)C(C)Sc1nc2c(=O)[nH]c(N)nc2[nH]1` (stereo not drawn), the results for the Kd in assay [1] and in assay [2] were 120 µM and 46000 nM, respectively.

Take `Nc1nc2[nH]c(SCC(O)CO)nc2c(=O)[nH]1` (stereo not drawn): the Kd is 82 µM in assay [1] and 13400 nM in assay [2].

Regarding `Nc1nc2[nH]c(SCCCO)nc2c(=O)[nH]1`, the Kd in assay [1] was 68 µM; in assay [2], 4600 nM.

Regarding `Nc1nc2[nH]c(SCc3cc(C(F)(F)F)cc(C(F)(F)F)c3)nc2c(=O)[nH]1`, the Kd in assay [2] amounted to 1200 nM.

As to `Cc1ccccc1CSc1nc2c(=O)[nH]c(N)nc2[nH]1`, the Kd in assay [1] amounted to 2.5 µM; in assay [2], 470 nM.

In the case of `COc1ccc(CSc2nc3c(=O)[nH]c(N)nc3[nH]2)cc1`, the Kd came out at 2.2 µM in assay [1] and 520 nM in assay [2].

Consider `Nc1nc2[nH]c(SCc3ccc(F)cc3)nc2c(=O)[nH]1`, for which the Kd in assay [1] came out at 3.9 µM; in assay [2] it was 300 nM.

As for `N#Cc1ccc(CSc2nc3c(=O)[nH]c(N)nc3[nH]2)c(F)c1`, the Kd in assay [1] was 2.7 µM; in assay [2] it was 590 nM. In addition, the result in assay [3] and in assay [4] was Active.

For `N#Cc1ccc(CSc2nc3nc(N)[nH]c(=O)c3[nH]2)cc1`, the result in assay [3] and in assay [4] was Active.

As to `CNC(=O)CSc1nc2c(=O)[nH]c(N)nc2[nH]1`, the Kd in assay [1] was determined as 50 µM; in assay [2], 8800 nM.

In the case of `Nc1nc2[nH]c(SCCO)nc2c(=O)[nH]1`, the Kd in assay [1] is 89.2 µM; in assay [2] it was 7600 nM.

For the compound `Nc1nc2[nH]c(SCc3ccc(F)cc3F)nc2c(=O)[nH]1`, the Kd is 1.4 µM in assay [1] and 260 nM in assay [2].

For `Nc1nc2[nH]c(SCCN3CCCC3=O)nc2c(=O)[nH]1`, in assay [2], the Kd was 7900 nM.

Consider `Nc1nc2[nH]c(SCc3ccccc3F)nc2c(=O)[nH]1`, for which the result in assay [4] was Active.

`Nc1nc2[nH]c(SCc3cccc(F)c3)nc2c(=O)[nH]1`: the values for the equilibrium dissociation constant (Kd) in assay [1] and in assay [2] were 2.6 µM and 220 nM, respectively.

For the compound `Nc1nc2[nH]c(SCc3ccccc3)nc2c(=O)[nH]1`, the outcome in assay [3] and in assay [4] was Active.

For `Nc1nc2[nH]c(S)nc2c(=O)[nH]1`, the dissociation constant (Kd) in assay [1] was determined as 160 µM.

For `Cc1cc(C)cc(CSc2nc3c(=O)[nH]c(N)nc3[nH]2)c1`, the results for the Kd in assay [1] and in assay [2] were 6.9 µM and 2300 nM, respectively.

In the case of `Nc1nc2[nH]c(SCc3cccc([N+](=O)[O-])c3)nc2c(=O)[nH]1`, the Kd in assay [1] turned out to be 5.8 µM; in assay [2], 1400 nM.

As for `CN(C)C(=O)CSc1nc2c(=O)[nH]c(N)nc2[nH]1`, the results for the Kd in assay [1] and in assay [2] were 53 µM and 1500 nM, respectively.

As for `Nc1nc2[nH]c(SCCC3OCCCO3)nc2c(=O)[nH]1`, the Kd was determined as 23.3 µM in assay [1] and 7900 nM in assay [2].

In the case of `Nc1nc2[nH]c(SCc3ccccc3[N+](=O)[O-])nc2c(=O)[nH]1`, the values for the Kd in assay [1] and in assay [2] were 5.7 µM and 540 nM, respectively.

Consider `Nc1nc2[nH]c(SCc3cccc(Cl)c3)nc2c(=O)[nH]1`, for which the results for the Kd in assay [1] and in assay [2] were 1.7 µM and 570 nM, respectively.

As to `Nc1nc2[nH]c(SCc3cccc(OC(F)(F)F)c3)nc2c(=O)[nH]1`, the values for the dissociation constant Kd in assay [1] and in assay [2] were 5.7 µM and 1610 nM, respectively.

Regarding `Nc1nc2[nH]c(SCc3ccc(F)c(F)c3)nc2c(=O)[nH]1`, the Kd in assay [1] was 2 µM; in assay [2], 290 nM.

Consider `Cc1cc(F)ccc1CSc1nc2c(=O)[nH]c(N)nc2[nH]1`, for which the Kd in assay [1] is 16.3 µM; in assay [2] it was 1970 nM.

Consider `Cc1cccc(CSc2nc3c(=O)[nH]c(N)nc3[nH]2)c1C`, for which the figures for the Kd in assay [1] and in assay [2] were 6.1 µM and 841 nM, respectively.

For `COCCSc1nc2c(=O)[nH]c(N)nc2[nH]1`, the results for the Kd in assay [1] and in assay [2] were 52 µM and 2760 nM, respectively.

Take `CC(C)CNC(=O)CSc1nc2c(=O)[nH]c(N)nc2[nH]1`: the Kd in assay [1] stood at 59.4 µM; in assay [2], 13000 nM.

Take `CCN(CC)C(=O)CSc1nc2c(=O)[nH]c(N)nc2[nH]1`: the Kd in assay [1] amounted to 74.2 µM; in assay [2] it was 11000 nM.

`Nc1nc2[nH]c(SCC(O)C(F)(F)F)nc2c(=O)[nH]1` (stereo not drawn): the values for the Kd in assay [1] and in assay [2] were 97 µM and 3600 nM, respectively.

For `Cc1ccc(C)c(CSc2nc3c(=O)[nH]c(N)nc3[nH]2)c1`, the Kd turned out to be 12.6 µM in assay [1] and 1700 nM in assay [2].

As to `Nc1nc(O)c2[nH]c(SCc3ccc(Cl)cc3)nc2n1`, the values for the Kd in assay [1] and in assay [2] were 4.3 µM and 1240 nM, respectively.

As to `N#Cc1cc(CSc2nc3c(=O)[nH]c(N)nc3[nH]2)ccc1F`, the figures for the Kd in assay [1] and in assay [2] were 5.3 µM and 2100 nM, respectively.

On to `N#Cc1ccccc1CSc1nc2c(=O)[nH]c(N)nc2[nH]1`, for which the Kd in assay [1] is 23 µM; in assay [2] it was 510 nM.

With `COc1cccc(CSc2nc3c(=O)[nH]c(N)nc3[nH]2)c1`, the dissociation constant Kd in assay [1] was determined as 1.8 µM; in assay [2] it was 650 nM.

Consider `N#Cc1cc(F)ccc1CSc1nc2c(=O)[nH]c(N)nc2[nH]1`, for which the Kd in assay [1] amounted to 38 µM; in assay [2], 1200 nM.

Turning to `Nc1nc2[nH]c(SCc3ccccc3Cl)nc2c(=O)[nH]1`, the Kd in assay [2] was found to be 1300 nM.

As for `Cc1cccc(CSc2nc3c(=O)[nH]c(N)nc3[nH]2)c1`, the Kd in assay [1] came out at 1.7 µM; in assay [2], 380 nM.

Consider `N#Cc1cccc(CSc2nc3c(=O)[nH]c(N)nc3[nH]2)c1`, for which the results for the Kd in assay [1] and in assay [2] were 3.5 µM and 770 nM, respectively.

Take `Nc1nc2[nH]c(SCc3ccc(OC(F)(F)F)cc3)nc2c(=O)[nH]1`: the Kd in assay [1] amounted to 5.2 µM; in assay [2] it was 2100 nM.

Regarding `Nc1nc2[nH]c(SCc3ccc(C(F)(F)F)cc3)nc2c(=O)[nH]1`, the Kd in assay [2] was found to be 1930 nM.

For `COc1ccc(C(=O)CSc2nc3nc(N)[nH]c(=O)c3[nH]2)cc1`, in assay [4], the result was Active.

On to `Nc1nc2[nH]c(SCc3ccccc3Br)nc2c(=O)[nH]1`, for which the values for the dissociation constant (Kd) in assay [1] and in assay [2] were 8.5 µM and 1500 nM, respectively.

Take `Nc1nc2[nH]c(SCc3cccc(Br)c3)nc2c(=O)[nH]1`: the figures for the dissociation constant Kd in assay [1] and in assay [2] were 7.1 µM and 3100 nM, respectively.

Regarding `Nc1nc2[nH]c(SCc3c(F)cccc3F)nc2c(=O)[nH]1`, the values for the dissociation constant Kd in assay [1] and in assay [2] were 1.76 µM and 120 nM, respectively. Moreover, the outcome in assay [3] and in assay [4] was Active.
